Data published in ChEMBL document CHEMBL1128362, “Structure-activity relationships of 9-alkyladenine and ribose-modified adenosine derivatives at rat A3 adenosine receptors” (J Med Chem, 1995).
Several values for one entry are separate records, joined by “and”; a condition that tells them apart may be missing. Equal entries are not always repeated. Activity calls are given as the source filed them. No cut-off for these calls is given here.

Key:
[1] = molecular target: Adenosine receptors; A1 & A3 (Rattus norvegicus) (UniProt P25099+P28647); experiment: Ratio of the binding affinities against rat brain A1 and A3 receptors, KiA1/KiA3.
[2] = molecular target: T1, Adenosine receptor A3 (Rattus norvegicus) (UniProt P28647); conditions: CHO
T1 sequence (whole entry): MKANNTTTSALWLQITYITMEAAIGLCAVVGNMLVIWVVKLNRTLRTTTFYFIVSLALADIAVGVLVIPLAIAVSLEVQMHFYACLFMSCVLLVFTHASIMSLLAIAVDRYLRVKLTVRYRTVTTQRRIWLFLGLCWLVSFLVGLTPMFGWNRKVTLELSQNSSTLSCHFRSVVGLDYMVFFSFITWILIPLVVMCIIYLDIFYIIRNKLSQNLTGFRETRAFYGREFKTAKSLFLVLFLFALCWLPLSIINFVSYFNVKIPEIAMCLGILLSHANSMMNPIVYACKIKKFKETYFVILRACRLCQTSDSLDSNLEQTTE

Adenosine receptor A3 = molecular target: T2, Adenosine receptor A3 (Rattus norvegicus, UniProt P28647); experiment: Binding affinity against adenosine A3 receptor (rat) stably expressed in CHO cell membranes.
T2 sequence (P28647 whole entry): T1 sequence (whole entry)
How it was run: (§1)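 Rat brain A3 receptor was stably expressed in CHO cell membranes and labelled with [125I]AB-MECA at 0.3 nM final, in 50 mM Tris/10 mM MgCl2/1 mM EDTA, pH 8.26. Inhibitors were in DMSO, at no more than 2% final. Incubation was 1 h at 37 °C in duplicate, ended by filtration. Nonspecific binding was defined by 200 µM NECA.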

Adenosine receptor A1 = molecular target: T3, Adenosine receptor A1 (Rattus norvegicus, UniProt P25099); experiment: Binding affinity against adenosine A1 receptor from rat brain.
T3 sequence (P25099 whole entry): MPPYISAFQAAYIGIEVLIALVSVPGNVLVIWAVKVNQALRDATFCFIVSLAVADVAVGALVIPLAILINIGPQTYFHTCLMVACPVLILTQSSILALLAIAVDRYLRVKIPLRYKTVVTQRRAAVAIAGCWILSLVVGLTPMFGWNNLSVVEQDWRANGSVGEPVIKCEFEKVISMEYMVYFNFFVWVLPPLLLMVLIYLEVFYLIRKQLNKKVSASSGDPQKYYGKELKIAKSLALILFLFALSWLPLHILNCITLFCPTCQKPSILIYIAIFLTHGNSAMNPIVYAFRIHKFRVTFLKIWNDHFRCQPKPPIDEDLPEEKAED

Adenosine receptor A2a = Adenosine receptor A2a (Rattus norvegicus, UniProt P30543); experiment: Binding affinity against adenosine A2A receptor from rat brain.
[3] = molecular target: Adenosine receptor A2a and A3 (Rattus norvegicus) (UniProt P30543+P28647); experiment: Ratio of the binding affinities against rat brain A2a and A3 receptors, KiA2a/KiA3.
[4] = molecular target: T1, Adenosine receptor A3 (Rattus norvegicus); experiment: Ratio of the concentration (40 uM) effecting adenylyl cyclase and binding affinity against rat brain A3 receptors.
How it was run: (§2)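 This ratio is the adenylyl cyclase test concentration (20, 40 or 100 µM) divided by the A3 Ki. The Ki came from [125I]AB-MECA displacement in membranes of CHO cells expressing rat A3 receptor.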

[5] = molecular target: T1, Adenosine receptor A3 (Rattus norvegicus); experiment: Ability to inhibit the adenylyl cyclase in CHO cells stably transfected with rat Adenosine A3 receptor at the concentration of 40(uM); format: cell-based
How it was run: (§3)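 Adenylyl cyclase activity measured in membranes of CHO cells stably transfected with rat brain A3 receptor, following an earlier published method. […] Untransfected CHO cell membranes served as the control.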

[6] = molecular target: T1, Adenosine receptor A3 (Rattus norvegicus); experiment: Ability to inhibit the adenylyl cyclase in CHO cells stably transfected with rat Adenosine A3 receptor at the concentration of 100 uM; format: cell-based; how it was run: as §3
[7] = molecular target: T1, Adenosine receptor A3 (Rattus norvegicus); experiment: Ability to inhibit the adenylyl cyclase in CHO cells stably transfected with rat Adenosine A3 receptor at the concentration of 20(uM); format: cell-based; how it was run: as §3
[8] = molecular target: T1, Adenosine receptor A3 (Rattus norvegicus); experiment: Ratio of the concentration (100 uM) effecting adenylyl cyclase and binding affinity against rat brain A3 receptors.; how it was run: as §2
[9] = molecular target: T1, Adenosine receptor A3 (Rattus norvegicus); experiment: Ratio of the concentration (20 uM) effecting adenylyl cyclase and binding affinity against rat brain A3 receptors; how it was run: as §2
[10] = molecular target: T1, Adenosine receptor A3 (Rattus norvegicus); experiment: Inhibition of Adenosine A3 receptor from rat brain; conditions: concentration not given here; how it was run: as §1
[11] = molecular target: Adenosine receptor A2a (Rattus norvegicus) (UniProt P30543); experiment: Binding affinity against Adenosine A2A receptor from rat brain; design: concentration or dose not given beside the values; conditions: concentration not given here
How it was run: (§4)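 Rat A1 receptors came from cerebral cortical membranes with [3H]R-PIA, and rat A2a receptors came from striatal membranes with [3H]CGS 21680. Membranes were pretreated with adenosine deaminase (2 U/mL) for 30 min at 37 °C. Nonspecific binding was defined by 2-chloroadenosine at 10 µM (A1) and 200 µM (A2a).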

[12] = molecular target: T4, Adenosine receptor A1 (Rattus norvegicus) (UniProt P25099); experiment: Inhibition of Adenosine A1 receptor from rat brain.; conditions: concentration not given here; how it was run: as §4
T4 sequence (whole entry): T3 sequence (P25099 whole entry)

[13] = molecular target: T1, Adenosine receptor A3 (Rattus norvegicus); experiment: Agonist elicited inhibition of adenylyl cyclase via rat Adenosine A3 receptor in transfected CHO cells and effect on IB-MECA was determined from dose response curves at the concentration of 40(uM); format: functional, cell-based
How it was run: (§5)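 CHO cell membranes stably transfected with rat A3 receptor were used to test for antagonism. Adenylyl cyclase inhibition was elicited by the A3 agonist IB-MECA across a dose-response curve, and test agent at 40 or 100 µM was checked for reversal of the agonist-induced inhibition. The cyclase measurement followed a previously described method.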

[14] = molecular target: T1, Adenosine receptor A3 (Rattus norvegicus); experiment: Agonist elicited inhibition of adenylyl cyclase via rat Adenosine A3 receptor in transfected CHO cells and effect on IB-MECA was determined from dose response curves at the concentration of 100(uM); format: functional, cell-based; how it was run: as §5
[15] = molecular target: T1, Adenosine receptor A3 (Rattus norvegicus); conditions: CHO; remark: listed apart in the source
[16] = molecular target: T1, Adenosine receptor A3 (Rattus norvegicus); conditions: CHO; remark: listed apart in the source
[17] = molecular target: T1, Adenosine receptor A3 (Rattus norvegicus); experiment: Ratio of the concentration (40 uM) effecting adenylyl cyclase and binding affinity against rat brain Adenosine A3 receptor; how it was run: as §2
[18] = molecular target: T1, Adenosine receptor A3 (Rattus norvegicus); experiment: Ability to inhibit the adenylyl cyclase in CHO cells stably transfected with rat Adenosine A3 receptor at the dose of 40(uM); format: cell-based; how it was run: as §3

Chain of Adenosine receptor A2a (P30543 whole entry): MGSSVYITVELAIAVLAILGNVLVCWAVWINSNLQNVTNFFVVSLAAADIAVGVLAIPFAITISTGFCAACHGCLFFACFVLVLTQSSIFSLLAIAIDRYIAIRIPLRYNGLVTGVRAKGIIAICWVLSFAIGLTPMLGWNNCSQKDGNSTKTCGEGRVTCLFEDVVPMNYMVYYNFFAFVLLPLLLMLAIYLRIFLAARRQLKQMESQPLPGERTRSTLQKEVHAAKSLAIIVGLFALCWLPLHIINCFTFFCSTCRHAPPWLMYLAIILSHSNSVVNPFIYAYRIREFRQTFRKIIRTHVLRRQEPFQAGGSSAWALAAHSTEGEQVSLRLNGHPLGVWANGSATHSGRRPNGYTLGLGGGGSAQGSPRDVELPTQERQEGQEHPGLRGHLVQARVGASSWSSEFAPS
Chain of Adenosine receptor A2a (Rattus norvegicus) (P30543 whole entry): as above
Chain of Adenosine receptor A2a and A3 (Rattus norvegicus) (P30543 whole entry, looked up, one chain of several): as the sequence (P30543 whole entry) above

SMILES: CSc1nc(NCc2cccc(I)c2)c2ncn(C[C@H](O)CO)c2n1
- Ratio [1]: 0.16
- Effect [2]: 0
- Ki (Adenosine receptor A3): 8.59 µM
- Ki (Adenosine receptor A1): 1.34 µM
- Ki (Adenosine receptor A2a): 78.9 µM
- Ratio [3]: 9.2
- Ratio [4]: 4.6
- inhibition [5]: 5.5% and 7.3%

SMILES: OC[C@@H](O)Cn1cnc2c(NCc3cccc(I)c3)ncnc21
- Ratio [1]: 0.55
- Ratio [3]: 0.76

SMILES: CNC(=O)[C@@H]1C[C@H](N=[N+]=[N-])[C@H](n2cnc3c(NCc4cccc(I)c4)nc(Cl)nc32)O1
- Ratio [1]: 0.067
- inhibition [6]: 27.8%
- inhibition [7]: 25.7% and 18%
- Ratio [8]: 17
- Ratio [3]: 4.7
- Ratio [9]: 3.3

SMILES: CCn1cnc2c(NC3CCCC3)ncnc21
- Ratio [1]: < 1
- inhibition [10]: 30%
- Ratio [3]: < 1

SMILES: CNC(=O)[C@@H]1C[C@@H](O)[C@H](n2cnc3c(NCc4cccc(I)c4)nc(Cl)nc32)O1
- Ratio [1]: 31
- Ratio [8]: 3000
- Ratio [3]: 140
- Ratio [4]: 1200
- inhibition [5]: 35.2%

SMILES: CNC(=O)[C@H]1O[C@@H](n2cnc3c(NCc4cccc(I)c4)nc(Cl)nc32)[C@@H]2OC(=S)O[C@@H]21
- Ratio [1]: 15
- Ratio [8]: 8200
- Ratio [3]: 71

SMILES: O=C(O)Cn1cnc2c(NCc3cccc(I)c3)ncnc21
- inhibition [11]: 9%
- inhibition [12]: 17%

SMILES: CNC(=O)[C@@H]1C[C@H](N)[C@H](n2cnc3c(NCc4cccc(I)c4)nc(Cl)nc32)O1
- inhibition [11]: 2%

SMILES: Nc1nc(Cl)nc2c1ncn2[C@@H]1O[C@H](CO)[C@@H](O)[C@@H]1O
- Ki (Adenosine receptor A3): 14 µM
- Ki (Adenosine receptor A1): 24.2 µM
- inhibition [5]: 16.1%

SMILES: Cn1cnc2c(NCc3cccc(I)c3)nc(Cl)nc21
- Ratio [1]: 0.0088
- Ratio [3]: 0.053

SMILES: CN(C)c1nc(NCc2cccc(I)c2)c2ncn(C)c2n1
- Ratio [1]: 0.099
- Ratio [3]: 0.66

SMILES: CNC(=O)[C@@H]1CC[C@H](n2cnc3c(NCc4ccccc4)nc(Cl)nc32)O1
- Ratio [1]: 0.37
- Ratio [3]: 7.1
- Ratio [4]: 1.3
- inhibition [5]: 7.5% and 10.8%
- Effect [13]: 0

SMILES: COc1nc(NCc2cccc(I)c2)c2ncn(C)c2n1
- Ratio [1]: 0.027
- Ratio [3]: 0.068

SMILES: CNC(=O)[C@@H]1C[C@@H](F)[C@H](n2cnc3c(NCc4cccc(I)c4)nc(Cl)nc32)O1
- Ratio [1]: 0.08
- Ki (Adenosine receptor A3): 17.8 µM
- inhibition [6]: 11.2%
- Ratio [8]: 5.6
- Ki (Adenosine receptor A1): 1.42 µM
- Ki (Adenosine receptor A2a): 98 µM
- Ratio [3]: 5.5

SMILES: CSc1nc(NCc2cccc(I)c2)c2ncn(C)c2n1
- Ratio [1]: 6.3
- inhibition [6]: 19.5%
- Ratio [8]: 330
- Ratio [3]: 5.5
- Effect [14]: 0

SMILES: CNC(=O)[C@@H]1C[C@@H](OS(C)(=O)=O)[C@H](n2cnc3c(NCc4cccc(I)c4)nc(Cl)nc32)O1
- Ratio [1]: 0.18
- Ratio [3]: 5.8

SMILES: CNC(=O)[C@@H]1C[C@@H](OC(C)=O)[C@H](n2cnc3c(NCc4cccc(I)c4)nc(Cl)nc32)O1
- Ratio [1]: 12
- inhibition [7]: 12.7%
- Ratio [3]: 250
- Ratio [9]: 320

SMILES: OCCn1cnc2c(NCc3cccc(I)c3)ncnc21
- Ratio [1]: 0.37
- Ratio [3]: 0.24

SMILES: Cn1cnc2c(NCc3cccc(I)c3)nc(N)nc21
- Ratio [1]: 0.14
- Ratio [3]: 0.08

SMILES: CNC(=O)[C@H]1C[C@@H](n2cnc3c(NCc4cccc(I)c4)ncnc32)[C@H](O)[C@@H]1O
- Ratio [1]: 1.8
- inhibition [11]: 28.5%
- Ki (Adenosine receptor A3): 19.5 µM
- Ki (Adenosine receptor A1): 35.9 µM
- Ratio [3]: > 1

SMILES: CNc1nc(NCc2cccc(I)c2)c2ncn(C)c2n1
- Ratio [1]: 0.67
- Ratio [3]: 3.7

SMILES: CCCCCC[C@@H]([C@@H](C)O)n1cnc2c(N)ncnc21
- inhibition [10]: 57%
- inhibition [11]: 60%
- inhibition [5]: 5.9%
- Effect [13]: 0

SMILES: CNC(=O)[C@H]1O[C@@H](n2cnc3c(NCc4cccc(I)c4)ncnc32)[C@H](O)[C@@H]1O
- inhibition [6]: 44.4%
- Effect [15]: inactive
- Effect [16]: inactive

SMILES: Cn1cnc2c(NCc3cccc(I)c3)nc(Sc3ccncc3)nc21
- Ratio [1]: 0.0051
- Ratio [3]: 0.07

SMILES: CC(C)[Si]1(C(C)C)OC[C@H]2O[C@@H](n3cnc4c(NCc5cccc(I)c5)nc(Cl)nc43)[C@H](O)[C@@H]2O[Si](C(C)C)(C(C)C)O1
- Ratio [1]: 5.1
- inhibition [11]: 18%
- inhibition [6]: 8.7%
- Ratio [8]: 7.6
- Ratio [3]: > 7

SMILES: Cn1cnc2c(NCc3cccc(I)c3)nc(NN)nc21
- Ratio [1]: 0.05
- Ratio [3]: 0.18

SMILES: CC(O)[C@@H]1O[C@@H](n2cnc3c(N)ncnc32)[C@H](O)[C@@H]1O (stereo partly drawn)
- Ratio [1]: < 1
- Ki (Adenosine receptor A3): 6 µM
- Ki (Adenosine receptor A1): 150 µM
- Ki (Adenosine receptor A2a): 54.7 µM
- Ratio [3]: < 1
- inhibition [5]: 0%

SMILES: Cn1cnc2c(NC3CCCC3)ncnc21
- Ratio [1]: 0.00041
- Ki (Adenosine receptor A3): 1330 µM
- Ki (Adenosine receptor A2a): 11 µM
- Ratio [3]: 0.0083

SMILES: N#CCCCn1cnc2c(NCc3cccc(I)c3)ncnc21
- Ratio [1]: 0.032
- Ratio [3]: 0.1

SMILES: CS[C@H]1OC(n2cnc3c(N)ncnc32)[C@H](O)[C@@H]1O (stereo partly drawn)
- Ratio [17]: 28
- inhibition [18]: 19.7%

SMILES: CNC(=O)C1OC(n2cnc3c(NC(=O)c4cccc(I)c4)nc(Cl)nc32)C(OC(=O)c2ccccc2)C1OC(=O)c1ccccc1 (stereo not drawn)
- inhibition [10]: 55%
- inhibition [11]: 7%
- inhibition [12]: 21%

SMILES: Cn1cnc2c(NCc3cccc(I)c3)ncnc21
- Ratio [1]: 0.12
- Ratio [3]: 0.046
